From ChEMBL document CHEMBL4680166, “Dual-functional conjugates improving cancer immunochemotherapy by inhibiting tubulin polymerization and indoleamine-2,3-dioxygenase” (Eur J Med Chem, 2020)
The source made the active and inactive calls. No cut-off for these calls is given here.

Key:
HeLa [1] = experiment: Induction of intracellular reactive oxygen species generation in human HeLa cells at 0.5 uM measured after 24 hrs by DCFH-DA staining based flow cytometry (reference value: 6.47%); format: functional
HUVEC = experiment: Cytotoxicity against HUVEC cells assessed as inhibition of cell proliferation measured after 72 hrs by MTT assay; format: cell-based; settings: Homo sapiens
In short: (§1)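 Cells (A549, PC-3, HeLa, HUVEC) grown in DMEM with 10% FBS at 37 °C, 5% CO₂. Seeded at 5 × 10⁴ cells/well and allowed 24 h to attach, then exposed 72 h to a concentration series from DMSO stocks. MTT was added for 4 h and formazan dissolved in DMSO, read at 490 nm. Survival taken relative to untreated control. IC50 by Bliss method, three repeats.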

HeLa [2] = experiment: Induction of apoptosis in human HeLa cells assessed as late apoptotic cells at 0.5 uM measured after 24 hrs by Annexin-V-FITC and PI staining based flow cytometry (reference value: 0.199%); format: functional
In short: (§2)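 HeLa cells were treated 24 h, washed twice in PBS and resuspended in binding buffer. Stained with annexin V-FITC and PI for 30 min in the dark at room temperature, then analysed by flow cytometry.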

HeLa [3] = experiment: Induction of apoptosis in human HeLa cells assessed as viable cells at 0.5 uM measured after 24 hrs by Annexin-V-FITC and PI staining based flow cytometry (reference value: 96.3%); format: functional; settings: read-out: Activity; in short: as §2
HeLa [4] = experiment: Induction of cell cycle arrest in human HeLa cells assessed as accumulation at S phase at 0.5 uM measured after 24 hrs by propidium iodide/RNAse staining based flow cytometry (reference value: 27.8%); format: functional
HeLa [5] = experiment: Induction of cell cycle arrest in human HeLa cells assessed as accumulation at G2/M phase at 0.5 uM measured after 24 hrs by propidium iodide/RNAse staining based flow cytometry (reference value: 10.7%); format: functional
HeLa [6] = experiment: Induction of intracellular reactive oxygen species generation in human HeLa cells at 0.5 uM measured after 24 hrs by DCFH-DA staining based flow cytometry relative to CA-4; format: functional
HeLa [7] = experiment: Antitumor activity against human HeLa cells xenografted in BALB/c mouse assessed as inhibition of tumor volume at 30 mg/kg/day, iv administered for 21 days by caliper analysis; format: functional; settings: 504 h, time 21 day
In short: (§3)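 Male BALB/c nude mice, five weeks old, 18-22 g. Inoculated subcutaneously in the right armpit with 1 × 10⁷ HeLa cells/0.1 mL. At 120-150 mm³, randomized to four groups of five. Once-daily tail-vein injection for 21 days in Tween 80/physiological saline; controls received saline. Tumor volume measured every 2 days by caliper, V = AB²/2.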

HeLa [8] = experiment: Induction of apoptosis in human HeLa cells assessed as upregulation of caspase-3 protein expression at 0.5 uM measured after 24 hrs by western blot analysis; format: functional, cell-based
In short: (§4)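 HeLa cells were treated 24 h at 37 °C and lysed in buffer containing PMSF. Protein quantified by BCA, equal amounts separated by SDS-PAGE and transferred to nitrocellulose. Blocked in 5% milk, primary antibodies overnight at 4 °C, peroxidase secondary 2 h at 25 °C. Detection by chemiluminescence, β-actin as loading control.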

HeLa [9] = experiment: Induction of apoptosis in human HeLa cells assessed as upregulation of PARP protein expression at 0.5 uM measured after 24 hrs by western blot analysis; format: functional, cell-based; in short: as §4
HeLa [10] = experiment: Induction of apoptosis in human HeLa cells assessed as necrotic cells at 0.5 uM measured after 24 hrs by Annexin-V-FITC and PI staining based flow cytometry (reference value: 0.956%); format: functional; in short: as §2
HeLa [11] = experiment: Induction of apoptosis in human HeLa cells assessed as mitochondrial membrane potential dissipation at 0.5 uM incubated for 24 hrs by JC-1 staining based flow cytometry (reference value: 6.6%); format: functional
HeLa [12] = experiment: Induction of apoptosis in human HeLa cells assessed as upregulation of Bax protein expression at 0.5 uM measured after 24 hrs by western blot analysis; format: functional, cell-based; in short: as §4
[13] = Toxicity in BALB/c nude mouse transfected with human HeLa cells assessed as heart damage at 15 mg/kg/day, iv for 21 days by H&E staining based immunohistochemistry; format: organism-based; settings: in vivo, 504 h, time 21 day
In short: (§5)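 After 3 weeks of daily iv dosing of HeLa-xenografted nude mice, organs were taken from one mouse per group. Fixed in 4% paraformaldehyde, paraffin-embedded and sectioned. Stained with Harris hematoxylin and eosin-phloxine, then examined microscopically for histopathology.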

[14] = Antitumor immunity against IFN-gamma stimulated human HeLa cells co-cultured with PHA-M-stimulated human PBMC cells assessed as induction of CD3+ T cell proliferation at 0.1 uM preincubated for 2 days measured after co-culturing with PBMC for 6 days by flow cytometry (reference value: 6 to 6.2%); format: functional; settings: time 8 day
HeLa [15] = experiment: Induction of apoptosis in human HeLa cells assessed as cell membrane integrity loss, chromatin condensation and apoptotic body formation by measuring reduction in green fluorescence intensity at 0.5 uM measured after 24 hrs by AO/EB dual staining based fluorescence microscopy; format: functional
HeLa [16] = experiment: Induction of apoptosis in human HeLa cells assessed as mitochondrial membrane potential dissipation by measuring increase in green fluorescence intensity at 0.5 uM incubated for 24 hrs by JC-1 staining based fluorescence microscopic analysis; format: functional, cell-based
HeLa [17] = experiment: Inhibition of IDO1 expression in hIFNgamma-stimulated human HeLa cells assessed as decrease in kynurenine production at 0.1 uM measured after 48 hrs by reverse-phase HPLC analysis; format: functional
In short: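 HeLa cells were given fresh L-tryptophan-containing medium with hIFN-γ (25 ng/mL) plus compound for 48 h. Collected cells were treated with 20% trichloroacetic acid and centrifuged. Supernatant analysed by reversed-phase HPLC (ODS column, acetonitrile/water, 1.0 mL/min, […]).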

[18] = Toxicity in BALB/c nude mouse transfected with human HeLa cells assessed as heart damage at 30 mg/kg/day, iv for 21 days by H&E staining based immunohistochemistry; format: organism-based; settings: in vivo, 504 h, time 21 day
In short: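 HeLa xenografts were grown s.c. in male BALB/c nude mice, which received i.v. tail-vein doses once daily for 21 days in Tween 80/saline vehicle, with saline controls. After 3 weeks the mice were sacrificed. Organs from one mouse per group were fixed in 4% paraformaldehyde, paraffin-embedded and sectioned. Sections were dewaxed, stained with Harris hematoxylin and eosin-phloxine, and examined microscopically for histopathologic changes.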

[19] = Toxicity in BALB/c nude mouse transfected with human HeLa cells assessed as lung damage at 15 mg/kg/day, iv for 21 days by H&E staining based immunohistochemistry; format: organism-based; settings: in vivo, 504 h, time 21 day; in short: as §5
[20] = Toxicity in BALB/c nude mouse […] with human HeLa cells assessed as body weight changes at 15 mg/kg/day, iv for 21 days; format: organism-based; settings: in vivo, 504 h, time 21 day
HeLa [21] = experiment: Antitumor activity against human HeLa cells xenografted in iv dosed BALB/c mouse assessed as inhibition of tumor growth administered once daily for 21 days by caliper analysis; format: functional, organism-based; settings: dose 15-30 mg/kg/day, time 21.0 day; in short: as §3
HeLa [22] = experiment: Anticancer activity against human HeLa cells assessed as inhibition of cell proliferation measured after 72 hrs by MTT assay; format: functional, cell-based; in short: as §1
HeLa [23] = experiment: Induction of apoptosis in human HeLa cells assessed as early apoptotic cells at 0.5 uM measured after 24 hrs by Annexin-V-FITC and PI staining based flow cytometry (reference value: 2.58%); format: functional; in short: as §2

COc1ccc(/C=C\c2cc(OC)c(OC)c(OC)c2)cc1OC(=O)c1cccc(Cn2cc(CCOC(=O)[C@H](N)Cc3cn(C)c4ccccc34)nn2)c1
Activity (HeLa [1]): 49.7%
IC50 (HUVEC): 1.52 µM
Activity (HeLa [2]): 11%
viability at 0.5 µM (HeLa [3]): 47.3%
Activity (HeLa [4]): 17.05%
Activity (HeLa [5]): 76.27%
fold change (FC) (HeLa [6]): 2.3
inhibition in vivo at 30 mg/kg/day (HeLa [7]): 65.8%
Activity (HeLa [8]): Active
Activity (HeLa [9]): Active
Activity (HeLa [10]): 0.637%
Activity (HeLa [11]): 68.8%
Activity (HeLa [12]): Active
Activity [13]: Non-Toxic
Activity [14]: 40.3%
Activity (HeLa [15]): Active
Activity (HeLa [16]): Active
inhibition (HeLa [17]): Active
Activity [18]: Non-Toxic
Activity [19]: Non-Toxic
Activity [20]: Non-Toxic
Activity (HeLa [21]): Dose-dependent effect
IC50 (HeLa [22]): 0.07 µM
Activity (HeLa [23]): 41.1%
